According to ChEMBL document CHEMBL4028906, “Allosteric Inhibitors of SHP2 with Therapeutic Potential for Cancer Treatment” (J Med Chem, 2017):
Calls of active or inactive are those of the source. The calls are words filed in the database; no cut-off is given here.

biological target: T1, Tyrosine-protein phosphatase non-receptor type 11 (Homo sapiens) (UniProt Q06124); assay: Allosteric inhibition of SHP2 in human SF268 cells stably expressing Yap-Luc reporter assessed as reduction in YAP transcriptional activity at 3 to 12 uM after 12 hrs by Yap-luciferase reporter gene assay; format: cell-based
T1 sequence (whole entry): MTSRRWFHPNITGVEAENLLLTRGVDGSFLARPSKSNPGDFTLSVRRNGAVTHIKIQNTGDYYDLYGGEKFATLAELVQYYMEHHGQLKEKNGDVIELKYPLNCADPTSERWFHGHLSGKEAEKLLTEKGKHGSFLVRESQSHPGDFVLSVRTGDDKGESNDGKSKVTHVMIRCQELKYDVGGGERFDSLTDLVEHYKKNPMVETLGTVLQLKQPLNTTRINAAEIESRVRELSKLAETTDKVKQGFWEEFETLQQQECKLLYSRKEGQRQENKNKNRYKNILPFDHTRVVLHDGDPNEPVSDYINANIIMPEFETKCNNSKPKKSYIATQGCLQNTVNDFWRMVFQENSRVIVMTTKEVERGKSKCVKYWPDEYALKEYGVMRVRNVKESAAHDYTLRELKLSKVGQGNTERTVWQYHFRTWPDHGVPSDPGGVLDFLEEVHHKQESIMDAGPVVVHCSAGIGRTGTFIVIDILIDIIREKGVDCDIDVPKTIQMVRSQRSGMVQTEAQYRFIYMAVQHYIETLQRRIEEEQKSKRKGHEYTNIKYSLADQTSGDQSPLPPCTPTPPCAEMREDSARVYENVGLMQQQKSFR
Method in brief: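 SF268 cells stably carrying a Yap-Luc reporter, in RPMI-1640 on 96-well plates, given inhibitor at 3, 6 and 12 μM on day 1. After 12 h, lysates read for Renilla luciferase, normalized to CellTiter-Glo signal; mean±s.d., n=3.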

Row | inhibition | SMILES
1 | inactive | CC1(N)CCN(c2nc(-c3cc4ccccc4s3)cs2)CC1

biological target: Tyrosine-protein phosphatase non-receptor type 11 (Homo sapiens, UniProt Q06124); assay: Allosteric inhibition of SHP2 PTP domain (unknown origin) expressed in Escherichia coli BL21(DE3) using DIFMUP as substrate preincubated for 20 mins followed by substrate addition measured after 20 mins by phosphatase assay
Method in brief: (§1)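 His-tagged SHP2 constructs expressed in E. coli BL21(DE3) (0.5 mM IPTG, 5 h, 30 °C) and Ni-column purified. 1.5 nM enzyme preincubated 20 min at room temperature with compound in 0.1 M sodium acetate pH 5.0. DIFMUP then added, 20 min further, fluorescence at 358/455 nm. Eight 3-fold dilutions, duplicate wells, IC50 from at least three independent experiments.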

Row | IC50 | SMILES
2 | > 100 µM | CC1(C)CC(Nc2nc(-c3ccccc3)cs2)CC(C)(C)N1

biological target: T1, Tyrosine-protein phosphatase non-receptor type 11 (Homo sapiens); assay: Allosteric inhibition of SHP2 in human NCI-H661 cells assessed as downregulation of phosphorylated ERK1/2 levels at 20 uM after 2 hrs by Western blot analysis; format: cell-based
Method in brief: (§2)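 NCI-H661 cells in 6-well plates exposed to inhibitor 2 h at 37 °C. RIPA lysates separated by SDS-PAGE, transferred to PVDF, milk-blocked, probed overnight at 4 °C for pERK1/2, ERK1/2, pAKT and AKT. Repeated at least three times.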

Row | inhibition | SMILES
3 | inactive | CC1(N)CCN(c2nc(-c3cc4ccccc4s3)cs2)CC1

biological target: T1, Tyrosine-protein phosphatase non-receptor type 11 (Homo sapiens); assay: Allosteric inhibition of SHP2 in human NCI-H661 cells assessed as downregulation of phosphorylated AKT levels at 20 uM after 2 hrs by Western blot analysis; format: cell-based; method in brief: as §2

Row | inhibition | SMILES
4 | inactive | CC1(N)CCN(c2nc(-c3cc4ccccc4s3)cs2)CC1

tested on: not listed separately; assay: Allosteric inhibition of SHP2 E76A mutant (unknown origin) expressed in Escherichia coli BL21(DE3) using DIFMUP as substrate preincubated for 20 mins followed by substrate addition measured after 20 mins by phosphatase assay; set-up: species or system Homo sapiens; method in brief: as §1

Row | SMILES | IC50
5 | CC1(N)CCN(c2nc(-c3cc4ccccc4s3)cs2)CC1 | > 100 µM
6 | CC1(N)CCN(c2nc(-c3ccc(-c4ccc(F)cc4)cc3)cs2)CC1 | 14.2 µM
7 | c1ccc2cc(-c3csc(NCC4CCCNC4)n3)ccc2c1 (stereo unspecified) | 1.49 µM
8 | c1ccc2cc(-c3csc(NC4CCNCC4)n3)ccc2c1 | 0.73 µM
9 | CC1(C)CC(Nc2nc(-c3cccc(-c4ccccc4)c3)cs2)CC(C)(C)N1 | 3.27 µM
10 | c1ccc2cc(-c3csc(NC4CCNC4)n3)ccc2c1 (stereo unspecified) | 1.65 µM
11 | CC1(N)CCN(c2nc(-c3ccc(-c4ccc(O)cc4)cc3)cs2)CC1 | 20.3 µM
12 | CC1(N)CCN(c2nc(-c3cccc4c3oc3ccccc34)cs2)CC1 | 46.5 µM
13 | CC1(C)CC(Nc2nc(-c3ccc4ccccc4c3)cs2)CC(C)(C)N1 | 2.55 µM
14 | NCC1CCCN(c2nc(-c3ccc4ccccc4c3)cs2)C1 (stereo unspecified) | 52.8 µM
15 | CC1(N)CCN(c2cnc(-c3cccc(Cl)c3Cl)c(N)n2)CC1 | 0.12 µM
16 | CC1(C)CC(Nc2nc(-c3ccccc3)cs2)CC(C)(C)N1 | 19.1 µM
17 | CC1(C)CC(Nc2nc(-c3ccc(-c4ccccc4)cc3)cs2)CC(C)(C)N1 | 5.32 µM
18 | CN1CCC(Nc2nc(-c3ccc4ccccc4c3)cs2)CC1 | 2.81 µM
19 | CC1CN(c2nc(-c3ccc4ccccc4c3)cs2)CC(C)N1 (stereo unspecified) | 12.3 µM

Now from value to compound:

Row | IC50 | SMILES
20 | 2.68 µM | CC1(N)CCN(c2nc(-c3ccc4cc(Cl)ccc4c3)cs2)CC1
21 | 3.62 µM | CC1(N)CCN(c2nc(-c3cccc(-c4ccccc4)c3)cs2)CC1
22 | 52.3 µM | CC1(N)CCN(c2nc(-c3cnc4ccccc4c3)cs2)CC1
23 | 1.08 µM | COC(=O)c1ccc2cc(-c3csc(N4CCC(C)(N)CC4)n3)ccc2c1
24 | 2.46 µM | COc1ccc2cc(-c3csc(N4CCC(C)(N)CC4)n3)ccc2c1
25 | 1.37 µM | CC1(N)CCN(c2nc(-c3ccc4cc(C#N)ccc4c3)cs2)CC1
26 | 51.7 µM | CC1(N)CCN(c2nc(-c3ccc4cc(C(=O)O)ccc4c3)cs2)CC1
27 | 1.76 µM | CC1(N)CCN(c2nc(-c3cccc(-c4ccc(C#N)cc4)c3)cs2)CC1
28 | > 100 µM | CC1(N)CCN(c2nc(-c3ccc4cc(CO)ccc4c3)cs2)CC1
29 | 3.28 µM | COC(=O)c1ccc(-c2cccc(-c3csc(N4CCC(C)(N)CC4)n3)c2)cc1
30 | 1.27 µM | CC1(N)CCN(c2nc(-c3ccc4cc(F)ccc4c3)cs2)CC1
31 | 1.48 µM | CC1(N)CCN(c2nc(-c3ccc4ccccc4c3)cs2)CC1
